Reference: ChEMBL document CHEMBL3861986, “Synthesis and Enantiomeric Separation of a Novel Spiroketal Derivative: A Potent Human Telomerase Inhibitor with High in Vitro Anticancer Activity” (J Med Chem, 2016)
Activity calls are given as the source filed them. The rule behind the calls is not given here.

Legend:
[1] = Growth inhibition of human M14 cells at 250 nM after 24 hrs by cell titer 96 cell proliferation assay; format: functional; conditions: M14, 24 h, read-out: GI
In short: (§1)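 M14 cells seeded at 8×10^4 cells/mL in 96-well plates and left to adhere overnight. They were treated with 62.5, 125 or 250 nM compound or with DMSO control for up to 72 h. Dye was added for 4 h, followed by solubilization/stop solution, and absorbance was read at 570 nm, zeroed on medium-only wells. Inhibition is given as % versus control. Triplicates in three experiments.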

[2] = Growth inhibition of human M14 cells at 250 nM after 48 hrs by cell titer 96 cell proliferation assay; format: functional; conditions: M14, 48 h, read-out: GI; in short: as §1
[3] = Growth inhibition of human M14 cells at 250 nM after 72 hrs by cell titer 96 cell proliferation assay; format: functional; conditions: M14, 72 h, read-out: GI; in short: as §1
[4] = Growth inhibition of human HL60 cells at 250 nM after 24 hrs by trypan blue dye exclusion assay; format: functional; conditions: HL-60, 24 h, read-out: GI
In short: (§2)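 Cells seeded at 5×10^4 cells/mL and left to adhere overnight. They were then exposed to 7.8–250 nM compound or to DMSO vehicle, 3 wells per treatment, at 37°C in 5% CO2 for 24, 48 or 72 h. Trypsinized cells were counted by hemocytometer, and viability was scored by trypan blue exclusion. Read-out is viable cell number, mean ± SE of triplicate wells, from a representative experiment of at least three.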

[5] = molecular target: T1, Telomerase reverse transcriptase (Homo sapiens, UniProt O14746); assay: Inhibition of telomerase activity in human MCF7 cells using biotin-labeled TeloTAGGG as primer at 31.2 nM preincubated for 48 hrs followed by primer addition measured after 30 mins by PCR-ELISA; format: cell-based
T1 sequence (O14746 whole entry): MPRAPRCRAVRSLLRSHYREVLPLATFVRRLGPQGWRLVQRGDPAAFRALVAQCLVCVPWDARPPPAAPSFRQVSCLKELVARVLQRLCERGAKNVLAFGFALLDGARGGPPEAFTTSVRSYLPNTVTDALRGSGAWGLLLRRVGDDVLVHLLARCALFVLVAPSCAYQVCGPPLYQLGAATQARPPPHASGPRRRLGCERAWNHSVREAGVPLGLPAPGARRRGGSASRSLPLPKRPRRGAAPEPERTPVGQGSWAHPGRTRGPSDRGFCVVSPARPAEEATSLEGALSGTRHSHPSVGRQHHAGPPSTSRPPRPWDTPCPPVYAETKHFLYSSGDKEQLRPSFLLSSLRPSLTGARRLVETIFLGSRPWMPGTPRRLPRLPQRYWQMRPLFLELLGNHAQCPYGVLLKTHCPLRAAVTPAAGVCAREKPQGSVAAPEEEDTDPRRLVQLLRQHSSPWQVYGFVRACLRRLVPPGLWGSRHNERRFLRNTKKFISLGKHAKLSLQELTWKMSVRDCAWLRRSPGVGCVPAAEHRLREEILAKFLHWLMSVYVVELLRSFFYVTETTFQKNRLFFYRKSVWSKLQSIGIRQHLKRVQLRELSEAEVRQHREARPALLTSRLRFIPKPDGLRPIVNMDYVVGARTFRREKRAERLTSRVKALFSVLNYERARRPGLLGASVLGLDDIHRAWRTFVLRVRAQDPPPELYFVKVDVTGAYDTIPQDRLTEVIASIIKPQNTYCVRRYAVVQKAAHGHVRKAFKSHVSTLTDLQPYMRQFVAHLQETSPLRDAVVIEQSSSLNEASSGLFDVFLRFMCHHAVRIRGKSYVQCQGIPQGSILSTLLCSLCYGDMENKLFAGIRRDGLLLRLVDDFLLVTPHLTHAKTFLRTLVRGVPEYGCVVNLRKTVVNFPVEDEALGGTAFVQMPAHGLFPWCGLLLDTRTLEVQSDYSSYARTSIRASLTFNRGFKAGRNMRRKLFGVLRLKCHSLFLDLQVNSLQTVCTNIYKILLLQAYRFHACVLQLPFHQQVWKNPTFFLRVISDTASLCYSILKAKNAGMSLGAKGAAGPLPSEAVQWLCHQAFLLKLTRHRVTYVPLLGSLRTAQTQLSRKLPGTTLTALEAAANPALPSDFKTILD
In short: (§3)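 Cells treated 48 h with 31.2–250 nM, then washed, lysed, and the supernatants stored at −80°C. Extracts were incubated 30 min with biotin-labeled primer for telomeric repeat extension. Products plus internal standard were PCR-amplified, hybridized to digoxigenin probes, captured on streptavidin plates, detected with peroxidase antibody, and read at 450 nm. Heat-inactivated extract (95°C, 10 min) served as negative control. Inhibition is % of untreated means; triplicate.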

SH-SY5Y [6] = assay: Induction of apoptosis in human SH-SY5Y cells assessed as increase in caspase 3/7 activation at 31.2 nM after 24 hrs by caspase-glo 3/7 luminescence assay relative to control; format: functional
In short: (§4)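 SH-SY5Y cells seeded at 5×10^4 cells/mL and left to adhere overnight, then exposed to 7.8–31.2 nM for 24 h. Caspase-Glo 3/7 reagent, in a volume equal to the medium, was added for 1 h at 37°C. Luminescence from the cleaved aminoluciferin substrate was read and expressed relative to untreated control set at 1.0. DMSO-treated cells served as negative control. Triplicate wells.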

[7] = molecular target: T1, Telomerase reverse transcriptase; assay: Inhibition of telomerase activity in human MCF7 cells using biotin-labeled TeloTAGGG as primer preincubated for 48 hrs followed by primer addition measured after 30 mins by PCR-ELISA; format: cell-based; in short: as §3
[8] = molecular target: T1, Telomerase reverse transcriptase; assay: Inhibition of telomerase activity in human M14 cells using biotin-labeled TeloTAGGG as primer preincubated for 48 hrs followed by primer addition measured after 30 mins by PCR-ELISA; format: cell-based; in short: as §3
[9] = molecular target: T1, Telomerase reverse transcriptase; assay: Inhibition of telomerase activity in human HT-29 cells using biotin-labeled TeloTAGGG as primer at 125 nM preincubated for 48 hrs followed by primer addition measured after 30 mins by PCR-ELISA; format: cell-based; in short: as §3
SH-SY5Y [10] = assay: Induction of apoptosis in human SH-SY5Y cells assessed as increase in caspase 3/7 activation at 7.8 to 15.6 nM after 24 hrs by caspase-glo 3/7 luminescence assay; format: functional, cell-based; in short: as §4
[11] = molecular target: T1, Telomerase reverse transcriptase; assay: Inhibition of telomerase activity in human MCF7 cells using biotin-labeled TeloTAGGG as primer at 125 nM preincubated for 48 hrs followed by primer addition measured after 30 mins by PCR-ELISA; format: cell-based; in short: as §3
[12] = Growth inhibition of human MCF7 cells at 250 nM after 24 hrs by trypan blue dye exclusion assay; format: functional; conditions: MCF7, 24 h, read-out: GI; in short: as §2
[13] = molecular target: T1, Telomerase reverse transcriptase; assay: Inhibition of telomerase activity in human M14 cells using biotin-labeled TeloTAGGG as primer at 31.2 nM preincubated for 48 hrs followed by primer addition measured after 30 mins by PCR-ELISA; format: cell-based; in short: as §3
[14] = molecular target: T1, Telomerase reverse transcriptase; assay: Inhibition of telomerase activity in human H125 cells using biotin-labeled TeloTAGGG as primer at 250 nM preincubated for 48 hrs followed by primer addition measured after 30 mins by PCR-ELISA; format: cell-based; in short: as §3
[15] = Growth inhibition of human M14 cells at 250 nM after 24 hrs by trypan blue dye exclusion assay; format: functional; conditions: M14, 24 h, read-out: GI; in short: as §2
[16] = molecular target: T1, Telomerase reverse transcriptase; assay: Inhibition of telomerase activity in human HT-29 cells using biotin-labeled TeloTAGGG as primer at 62.5 nM preincubated for 48 hrs followed by primer addition measured after 30 mins by PCR-ELISA; format: cell-based; in short: as §3
[17] = molecular target: T1, Telomerase reverse transcriptase; assay: Inhibition of telomerase activity in human H125 cells using biotin-labeled TeloTAGGG as primer preincubated for 48 hrs followed by primer addition measured after 30 mins by PCR-ELISA; format: cell-based; in short: as §3
[18] = molecular target: T1, Telomerase reverse transcriptase; assay: Inhibition of telomerase activity in human M14 cells using biotin-labeled TeloTAGGG as primer at 125 nM preincubated for 48 hrs followed by primer addition measured after 30 mins by PCR-ELISA; format: cell-based; in short: as §3
[19] = molecular target: T1, Telomerase reverse transcriptase; assay: Inhibition of telomerase activity in human M14 cells using biotin-labeled TeloTAGGG as primer at 62.5 nM preincubated for 48 hrs followed by primer addition measured after 30 mins by PCR-ELISA; format: cell-based; in short: as §3
[20] = molecular target: T1, Telomerase reverse transcriptase; assay: Inhibition of telomerase activity in human HT-29 cells using biotin-labeled TeloTAGGG as primer at 250 nM preincubated for 48 hrs followed by primer addition measured after 30 mins by PCR-ELISA; format: cell-based; in short: as §3
[21] = molecular target: T1, Telomerase reverse transcriptase; assay: Inhibition of telomerase activity in human MCF7 cells using biotin-labeled TeloTAGGG as primer at 250 nM preincubated for 48 hrs followed by primer addition measured after 30 mins by PCR-ELISA; format: cell-based; in short: as §3
[22] = Growth inhibition of human SH-SY5Y cells at 250 nM after 24 hrs by trypan blue dye exclusion assay; format: functional; conditions: read-out: GI; in short: as §2
[23] = Growth inhibition of human HT-29 cells at 250 nM after 24 hrs by trypan blue dye exclusion assay; format: functional; conditions: HT-29, 24 h, read-out: GI; in short: as §2
[24] = molecular target: T1, Telomerase reverse transcriptase; assay: Inhibition of telomerase activity in human H125 cells using biotin-labeled TeloTAGGG as primer at 125 nM preincubated for 48 hrs followed by primer addition measured after 30 mins by PCR-ELISA; format: cell-based; in short: as §3
[25] = Growth inhibition of human H125 cells at 250 nM after 24 hrs by trypan blue dye exclusion assay; format: functional; conditions: NCI-H125, 24 h, read-out: GI; in short: as §2
[26] = molecular target: T1, Telomerase reverse transcriptase; assay: Inhibition of telomerase activity in human H125 cells using biotin-labeled TeloTAGGG as primer at 31.2 nM preincubated for 48 hrs followed by primer addition measured after 30 mins by PCR-ELISA; format: cell-based; in short: as §3
[27] = molecular target: T1, Telomerase reverse transcriptase; assay: Inhibition of telomerase activity in human H125 cells using biotin-labeled TeloTAGGG as primer at 62.5 nM preincubated for 48 hrs followed by primer addition measured after 30 mins by PCR-ELISA; format: cell-based; in short: as §3
[28] = molecular target: T1, Telomerase reverse transcriptase; assay: Inhibition of telomerase activity in human HT-29 cells using biotin-labeled TeloTAGGG as primer preincubated for 48 hrs followed by primer addition measured after 30 mins by PCR-ELISA; format: cell-based; in short: as §3
[29] = molecular target: T1, Telomerase reverse transcriptase; assay: Inhibition of telomerase activity in human M14 cells using biotin-labeled TeloTAGGG as primer at 250 nM preincubated for 48 hrs followed by primer addition measured after 30 mins by PCR-ELISA; format: cell-based; in short: as §3
[30] = molecular target: T1, Telomerase reverse transcriptase; assay: Inhibition of telomerase activity in human MCF7 cells using biotin-labeled TeloTAGGG as primer at 62.5 nM preincubated for 48 hrs followed by primer addition measured after 30 mins by PCR-ELISA; format: cell-based; in short: as §3
[31] = molecular target: T1, Telomerase reverse transcriptase; assay: Inhibition of telomerase activity in human HT-29 cells using biotin-labeled TeloTAGGG as primer at 31.2 nM preincubated for 48 hrs followed by primer addition measured after 30 mins by PCR-ELISA; format: cell-based; in short: as §3

C[C@@H]1CCC[C@@]2(O[C@H](O)C=CC2=O)O1
inhibition of growth at 0.25 µM [1]: 36.7% | inhibition of growth at 0.25 µM [2]: 58.1% | inhibition of growth at 0.25 µM [3]: 63.7%

C[C@H]1CCC[C@]2(O[C@@H](O)C=CC2=O)O1
inhibition of growth at 0.25 µM [1]: 40.4% | inhibition of growth at 0.25 µM [2]: 64.4% | inhibition of growth at 0.25 µM [3]: 66.6%

CC1CCCC2(OC(O)C=CC2=O)O1 (mixture of isomers)
inhibition of growth at 0.25 µM [4]: > 90% | inhibition [5]: 0% | fold change (FC) (SH-SY5Y [6]): 8.2 | IC50 [7]: 12.6 to 85.2 nM | inhibition [7]: Dose-dependent effect | IC50 [8]: 12.6 to 85.2 nM | inhibition [8]: Dose-dependent effect | inhibition [9]: 69% | inhibition of growth at 0.25 µM [1]: 36.8% | Activity (SH-SY5Y [10]): Active | inhibition [11]: 67.9% | inhibition of growth at 0.25 µM [12]: > 90% | inhibition [13]: 62% | inhibition [14]: 75.7% | inhibition of growth at 0.25 µM [15]: > 90% | inhibition [16]: 53.5% | inhibition of growth at 0.25 µM [2]: 56.1% | IC50 [17]: 12.6 to 85.2 nM | inhibition [17]: Dose-dependent effect | inhibition [18]: 74% | inhibition [19]: 63% | inhibition [20]: 73.4% | inhibition [21]: 78.6% | inhibition of growth at 0.25 µM [22]: > 90% | inhibition of growth at 0.25 µM [23]: > 90% | inhibition [24]: 67.6% | inhibition of growth at 0.25 µM [25]: > 90% | inhibition [26]: 13.6% | inhibition of growth at 0.25 µM [3]: 61.4% | inhibition [27]: 48.7% | IC50 [28]: 12.6 to 85.2 nM | inhibition [28]: Dose-dependent effect | inhibition [29]: 82.6% | inhibition [30]: 37.5% | inhibition [31]: 24%
